{
  "source": "ChEMBL document CHEMBL1145044",
  "about": "“Novel cationic transport agents for oligonucleotide delivery into primary leukemic cells” (J Med Chem, 2003)",
  "key": {"[1]": {"assay": "Relative uptake of ODN in Primary leukemic cells(PLC) incubated with 0.25 uMol/L of P32-labeled v-myb antisense ODN for 2 hr at a concentration of 2.5 uMol/L", "type": "functional, Gallus gallus", "in_short": "(§1)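 Cells were seeded at 1 × 10^6 per well in medium with 10% serum one day ahead. 0.25 µM ³²P-end-labeled v-myb antisense ODN was complexed with agent (final 2.5 µM) in serum-free medium for 30 min at room temperature. Cells were then exposed for 2 h at 37 °C or 41 °C depending on cell type. Membrane-bound ODN was stripped by acid-salt elution. Cells were lysed in proteinase K buffer and counted by liquid scintillation. Uptake is relative to free ODN, mean of ≥3 independent experiments.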"}, "[2]": {"assay": "Cytotoxicity for relative cell viability compared to untreated control in CEF cells by MTT assay", "type": "functional, cell-based, Gallus gallus"}, "[3]": {"assay": "Cytotoxicity for relative cell viability compared to untreated control in BM2 cells by MTT assay", "type": "functional, cell-based, Gallus gallus", "in_short": "(§2)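 MTT reduction by cells exposed to transport agent alone, expressed relative to untreated control cells (100%). The value reported is the agent concentration at which relative viability falls to 50%.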"}, "[4]": {"assay": "Cytotoxicity for relative cell viability compared to untreated control in Primary leukemic cells(PLC) by MTT assay", "type": "functional, cell-based, Gallus gallus", "in_short": "as §2"}, "[5]": {"assay": "Relative uptake of ODN in BM2 cells incubated with 0.25 uMol/L of P32-labeled v-myb antisense ODN for 2 hr at a concentration of 2.5 uMol/L", "type": "functional, Gallus gallus", "in_short": "as §1"}, "[6]": {"assay": "Apparent association constant was determined", "type": "ADME"}},
  "data": [
    {"smiles": "I.I.I.I.O=C(NCCNC1=NCCCN1)c1ccc(-c2c3nc(c(-c4ccc(C(=O)NCCNC5=NCCCN5)cc4)c4ccc([nH]4)c(-c4ccc(C(=O)NCCNC5=NCCCN5)cc4)c4ccc([nH]4)c(-c4ccc(C(=O)NCCNC5=NCCCN5)cc4)c4nc2C=C4)C=C3)cc1", "values": [
      {"measurement": "Relative ODN uptake", "setting": "[1]", "result": 43.2},
      {"measurement": "IC50", "setting": "[2]", "result": "> 20", "unit": "uM l-1"},
      {"measurement": "IC50", "setting": "[3]", "result": "> 20", "unit": "uM l-1"},
      {"measurement": "IC50", "setting": "[4]", "result": "> 20", "unit": "uM l-1"},
      {"measurement": "Relative ODN uptake", "setting": "[5]", "result": 10.8},
      {"measurement": "K ass", "setting": "[6]", "result": 268000, "unit": "M⁻¹"}
    ]},
    {"smiles": "CCC1=C(C)C2=N/C1=C\\c1[nH]c(c(CCC(=O)NCCOCCOCCN)c1C)/C=c1\\[nH]/c(c(CC)c1CC)=C\\c1[nH]c(c(C)c1CCC(=O)NCCOCCOCCN)/C=C1\\N=C(C2)C(C)=C1CC", "values": [
      {"measurement": "Relative ODN uptake", "setting": "[1]", "result": 4.4},
      {"measurement": "IC50", "setting": "[2]", "result": 10, "unit": "uM l-1"},
      {"measurement": "IC50", "setting": "[4]", "result": 14, "unit": "uM l-1"}
    ]},
    {"smiles": "C[N+](C)(C)Cc1ccc(-c2c3nc(c(-c4ccc(C[N+](C)(C)C)cc4)c4ccc([nH]4)c(-c4ccc(C[N+](C)(C)C)cc4)c4ccc([nH]4)c(-c4ccc(C[N+](C)(C)C)cc4)c4nc2C=C4)C=C3)cc1.[Cl-].[Cl-].[Cl-].[Cl-]", "values": [
      {"measurement": "Relative ODN uptake", "setting": "[1]", "result": 4.2},
      {"measurement": "IC50", "setting": "[2]", "result": 10, "unit": "uM l-1"},
      {"measurement": "IC50", "setting": "[3]", "result": 10, "unit": "uM l-1"},
      {"measurement": "IC50", "setting": "[4]", "result": 12, "unit": "uM l-1"},
      {"measurement": "Relative ODN uptake", "setting": "[5]", "result": 2.5}
    ]},
    {"smiles": "CCC1=C(C)C2=N/C1=C\\c1[nH]c(c(CCC(=O)N(C)CC(O)C(O)C(O)C(O)CO)c1C)/C=c1\\[nH]/c(c(CC)c1CC)=C\\c1[nH]c(c(C)c1CCC(=O)N(C)CC(O)C(O)C(O)C(O)CO)/C=C1\\N=C(C2)C(C)=C1CC", "note": "(configuration not stated)", "values": [
      {"measurement": "Relative ODN uptake", "setting": "[1]", "result": 9.1},
      {"measurement": "IC50", "setting": "[2]", "result": 10, "unit": "uM l-1"},
      {"measurement": "IC50", "setting": "[3]", "result": 10, "unit": "uM l-1"},
      {"measurement": "IC50", "setting": "[4]", "result": 4.2, "unit": "uM l-1"}
    ]},
    {"smiles": "Cl.Cl.Cl.Cl.O=C(NCC1CCN2CCC(CO)N=C2N1)c1ccc(-c2c3nc(c(-c4ccc(C(=O)NCC5CCN6CCC(CO)N=C6N5)cc4)c4ccc([nH]4)c(-c4ccc(C(=O)NCC5CCN6CCC(CO)N=C6N5)cc4)c4ccc([nH]4)c(-c4ccc(C(=O)NCC5CCN6CCC(CO)N=C6N5)cc4)c4nc2C=C4)C=C3)cc1", "note": "(configuration not stated)", "values": [
      {"measurement": "Relative ODN uptake", "setting": "[1]", "result": 13.4},
      {"measurement": "IC50", "setting": "[2]", "result": 15, "unit": "uM l-1"},
      {"measurement": "IC50", "setting": "[3]", "result": 15, "unit": "uM l-1"},
      {"measurement": "IC50", "setting": "[4]", "result": "> 20", "unit": "uM l-1"}
    ]},
    {"smiles": "CCC1=C(C)C2=N/C1=C\\c1[nH]c(c(CCC(=O)NCCc3c[nH]cn3)c1C)/C=c1\\[nH]/c(c(CC)c1CC)=C\\c1[nH]c(c(C)c1CCC(=O)NCCc1c[nH]cn1)/C=C1\\N=C(C2)C(C)=C1CC", "values": [
      {"measurement": "Relative ODN uptake", "setting": "[1]", "result": 2.1},
      {"measurement": "IC50", "setting": "[2]", "result": 8.5, "unit": "uM l-1"},
      {"measurement": "IC50", "setting": "[4]", "result": 8.5, "unit": "uM l-1"}
    ]},
    {"smiles": "Br.OC[C@@H]1CCN2CC[C@@H](CO)NC2N1", "values": [
      {"measurement": "Relative ODN uptake", "setting": "[1]", "result": 0.77},
      {"measurement": "IC50", "setting": "[4]", "result": 8.5, "unit": "uM l-1"},
      {"measurement": "Relative ODN uptake", "setting": "[5]", "result": 2.5}
    ]},
    {"smiles": "I.NCCNC1=NCCCN1", "values": [
      {"measurement": "Relative ODN uptake", "setting": "[1]", "result": 3.2},
      {"measurement": "IC50", "setting": "[2]", "result": 20, "unit": "uM l-1"},
      {"measurement": "IC50", "setting": "[4]", "result": "> 20", "unit": "uM l-1"},
      {"measurement": "Relative ODN uptake", "setting": "[5]", "result": 5.1}
    ]},
    {"smiles": "Cc1ccc(-c2c3nc(c(-c4ccc(C[N+](C)(C)C)cc4)c4ccc([nH]4)c(-c4ccc(C)cc4)c4ccc([nH]4)c(-c4ccc(C[N+](C)(C)C)cc4)c4nc2C=C4)C=C3)cc1.[Cl-].[Cl-]", "values": [
      {"measurement": "Relative ODN uptake", "setting": "[1]", "result": 67.5},
      {"measurement": "IC50", "setting": "[2]", "result": "> 20", "unit": "uM l-1"},
      {"measurement": "IC50", "setting": "[3]", "result": "> 20", "unit": "uM l-1"},
      {"measurement": "IC50", "setting": "[4]", "result": "> 20", "unit": "uM l-1"},
      {"measurement": "Relative ODN uptake", "setting": "[5]", "result": 16.7},
      {"measurement": "K ass", "setting": "[6]", "result": "2.2e+06", "unit": "M⁻¹"}
    ]},
    {"smiles": "CCc1c(C(=O)NC(=N)N)[nH]c(Cc2[nH]c(C(=O)NC(=N)N)c(CC)c2C)c1C.Cl.Cl", "values": [
      {"measurement": "Relative ODN uptake", "setting": "[1]", "result": 1.8},
      {"measurement": "IC50", "setting": "[2]", "result": 15, "unit": "uM l-1"},
      {"measurement": "IC50", "setting": "[3]", "result": "> 10", "unit": "uM l-1"},
      {"measurement": "IC50", "setting": "[4]", "result": "> 20", "unit": "uM l-1"},
      {"measurement": "Relative ODN uptake", "setting": "[5]", "result": 1.3}
    ]},
    {"smiles": "C[n+]1ccc(-c2c3nc(c(-c4cc[n+](C)cc4)c4ccc([nH]4)c(-c4cc[n+](C)cc4)c4ccc([nH]4)c(-c4cc[n+](C)cc4)c4nc2C=C4)C=C3)cc1", "note": "[TMPYP4]", "values": [
      {"measurement": "Relative ODN uptake", "setting": "[1]", "result": 1.2},
      {"measurement": "IC50", "setting": "[2]", "result": 15, "unit": "uM l-1"},
      {"measurement": "IC50", "setting": "[4]", "result": "> 20", "unit": "uM l-1"},
      {"measurement": "Relative ODN uptake", "setting": "[5]", "result": 3.8}
    ]}
  ]
}
